Data: ChEMBL document CHEMBL2062426 (J Med Chem, 2012)

Legend:
[1] = target: 72 kDa type IV collagenase (Homo sapiens, UniProt P08253); assay: Inhibition of MMP2 using (7-methoxycoumarin-4-yl)acetyl-Pro-Leu-Gly-Leu-(3-(2,4-dinitrophenyl)-L-2,3-diaminopropionyl)Ala-Arg-NH2 as substrate incubated for 30 mins prior to substrate addition measured for 10 mins by fluorometry
[2] = target: Matrix metalloproteinase-9 (Homo sapiens, UniProt P14780); assay: Inhibition of MMP9 using (7-methoxycoumarin-4-yl)acetyl-Pro-Leu-Gly-Leu-(3-(2,4-dinitrophenyl)-L-2,3-diaminopropionyl)Ala-Arg-NH2 as substrate incubated for 30 mins prior to substrate addition measured for 10 mins by fluorometry
Matrix metalloproteinase-9, sequence (P14780 whole entry): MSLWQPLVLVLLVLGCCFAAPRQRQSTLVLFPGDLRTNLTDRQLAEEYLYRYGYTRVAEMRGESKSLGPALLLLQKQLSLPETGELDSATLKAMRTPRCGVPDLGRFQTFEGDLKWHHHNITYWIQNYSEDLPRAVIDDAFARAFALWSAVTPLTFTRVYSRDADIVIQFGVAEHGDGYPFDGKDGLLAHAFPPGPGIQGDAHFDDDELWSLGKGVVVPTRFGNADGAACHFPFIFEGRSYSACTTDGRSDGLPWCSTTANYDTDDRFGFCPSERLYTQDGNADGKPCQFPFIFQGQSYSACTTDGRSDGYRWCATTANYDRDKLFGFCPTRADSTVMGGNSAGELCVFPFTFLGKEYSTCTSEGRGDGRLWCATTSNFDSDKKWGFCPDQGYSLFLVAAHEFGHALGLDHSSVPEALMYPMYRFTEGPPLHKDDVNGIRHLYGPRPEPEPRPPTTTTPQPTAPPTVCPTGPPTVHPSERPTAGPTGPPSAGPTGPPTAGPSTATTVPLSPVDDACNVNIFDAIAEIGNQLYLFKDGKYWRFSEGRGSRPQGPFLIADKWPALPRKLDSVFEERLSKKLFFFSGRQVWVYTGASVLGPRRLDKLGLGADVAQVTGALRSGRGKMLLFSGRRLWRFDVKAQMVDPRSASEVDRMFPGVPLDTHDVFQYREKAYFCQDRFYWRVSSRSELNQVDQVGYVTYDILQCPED
In short: (§1)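 Activated MMP-8 or MMP-9 (2 nM) was preincubated with inhibitor (10 pM–1 mM) in 50 mM Tris-HCl pH 7.5 with 0.2 M NaCl, 5 mM CaCl2, 20 μM ZnSO4 and 0.05% Brij 35 at 37 °C for 30 min. Fluorogenic substrate (10 μL of 50 μM into 90 μL) was then added. Rates from the first 10 min were plotted against inhibitor concentration, and values are the mean of three experiments.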

[3] = target: Collagenase 3 (Homo sapiens, UniProt P45452); assay: Inhibition of MMP13 using (7-methoxycoumarin-4-yl)acetyl-Pro-Leu-Gly-Leu-(3-(2,4-dinitrophenyl)-L-2,3-diaminopropionyl)Ala-Arg-NH2 as substrate incubated for 30 mins prior to substrate addition measured for 10 mins by fluorometry
[4] = target: Neutrophil collagenase (Homo sapiens, UniProt P22894); assay: Inhibition of MMP8 using (7-methoxycoumarin-4-yl)acetyl-Pro-Leu-Gly-Leu-(3-(2,4-dinitrophenyl)-L-2,3-diaminopropionyl)Ala-Arg-NH2 as substrate incubated for 30 mins prior to substrate addition measured for 10 mins by fluorometry; in short: as §1
Neutrophil collagenase, sequence (P22894 whole entry): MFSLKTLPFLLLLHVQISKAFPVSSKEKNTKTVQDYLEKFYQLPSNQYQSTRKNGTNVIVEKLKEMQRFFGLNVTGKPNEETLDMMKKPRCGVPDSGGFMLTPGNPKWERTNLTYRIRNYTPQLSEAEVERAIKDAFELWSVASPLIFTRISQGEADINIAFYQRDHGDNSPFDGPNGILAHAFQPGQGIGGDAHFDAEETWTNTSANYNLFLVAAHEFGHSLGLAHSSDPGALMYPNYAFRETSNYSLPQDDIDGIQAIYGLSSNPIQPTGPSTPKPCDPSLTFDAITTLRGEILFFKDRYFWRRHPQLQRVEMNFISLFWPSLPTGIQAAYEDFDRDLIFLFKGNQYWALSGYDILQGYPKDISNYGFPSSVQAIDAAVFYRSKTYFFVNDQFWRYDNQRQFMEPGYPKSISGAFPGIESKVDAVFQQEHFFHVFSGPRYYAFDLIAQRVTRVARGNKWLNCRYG

72 kDa type IV collagenase, sequence (P08253 whole entry): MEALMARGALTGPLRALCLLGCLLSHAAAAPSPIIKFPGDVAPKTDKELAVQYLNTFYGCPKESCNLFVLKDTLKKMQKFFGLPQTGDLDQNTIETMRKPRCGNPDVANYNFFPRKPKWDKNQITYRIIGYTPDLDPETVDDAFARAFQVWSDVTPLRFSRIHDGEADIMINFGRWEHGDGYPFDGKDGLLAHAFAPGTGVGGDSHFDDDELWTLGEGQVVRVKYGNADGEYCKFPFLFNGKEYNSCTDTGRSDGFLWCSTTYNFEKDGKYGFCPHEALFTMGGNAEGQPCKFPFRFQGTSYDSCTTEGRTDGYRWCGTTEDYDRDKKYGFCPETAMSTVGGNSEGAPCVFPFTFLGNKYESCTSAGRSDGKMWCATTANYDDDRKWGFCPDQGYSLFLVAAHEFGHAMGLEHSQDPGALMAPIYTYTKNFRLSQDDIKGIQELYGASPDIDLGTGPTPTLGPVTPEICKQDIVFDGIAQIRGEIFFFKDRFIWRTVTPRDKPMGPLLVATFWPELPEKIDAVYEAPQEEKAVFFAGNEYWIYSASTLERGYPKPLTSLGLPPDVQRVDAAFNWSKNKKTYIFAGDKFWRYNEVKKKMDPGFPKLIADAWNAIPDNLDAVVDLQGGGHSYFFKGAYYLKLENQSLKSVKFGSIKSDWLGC

SMILES	IC50 [1] [nM]	IC50 [2] [nM]	IC50 [3] [nM]	IC50 [4] [nM]
COc1ccc(S(=O)(=O)N(Cc2cn(CCOCCOCCOCCOS(=O)(=O)c3ccc(C)cc3)nn2)[C@@H](C(=O)NO)C(C)C)cc1	0.07	0.06	0.02	0.03
COc1ccc(S(=O)(=O)N(Cc2cn(CCOCCOCCOCCF)nn2)[C@@H](C(=O)NO)C(C)C)cc1	0.1	0.05	0.04	0.04
COc1ccc(S(=O)(=O)N(Cc2cn(CCOCCOCCOCCN=[N+]=[N-])nn2)[C@@H](C(=O)NO)C(C)C)cc1	1.2	0.9	6	9
COc1ccc(S(=O)(=O)N(Cc2cn(CCOCCOCCOCCOc3cccnc3F)nn2)[C@@H](C(=O)NO)C(C)C)cc1	3	4	1	5
